The campaign covered roughly 65,000 compounds. About 280 (0.43%) were called active.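 Rule for the calls: active = inhibition above the mean of all tested compounds plus 3 SD (cut at about 52% in these data); inactive = the rest.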 The entries come from a sample that favours actives as a whole.
Molecular target: Nuclear receptor ROR-alpha (Homo sapiens) (UniProt P35398)
Experiment: suppression of basal RORA-driven reporter transcription – cell-based, luminescence, primary screen (AID 561)
Conditions: CHO-K1 Gal4-RORA LBD luciferase reporter, at 10 µM, hits give high values
Summary of the method: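 test system = CHO-K1 Gal4-RORA LBD luciferase reporter cells | dosing = 10 µM single point | times = 20 h compound treatment, 37 °C | signal = luciferase luminescence | read-out = % inhibition of basal luciferase versus +RORA/-RORA DMSO controls | benchmarks = mock-transfected cells as 100%, +RORA DMSO cells as 0% | replicates = tested once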

Chain of Nuclear receptor ROR-alpha (Homo sapiens) (P35398 whole entry, looked up): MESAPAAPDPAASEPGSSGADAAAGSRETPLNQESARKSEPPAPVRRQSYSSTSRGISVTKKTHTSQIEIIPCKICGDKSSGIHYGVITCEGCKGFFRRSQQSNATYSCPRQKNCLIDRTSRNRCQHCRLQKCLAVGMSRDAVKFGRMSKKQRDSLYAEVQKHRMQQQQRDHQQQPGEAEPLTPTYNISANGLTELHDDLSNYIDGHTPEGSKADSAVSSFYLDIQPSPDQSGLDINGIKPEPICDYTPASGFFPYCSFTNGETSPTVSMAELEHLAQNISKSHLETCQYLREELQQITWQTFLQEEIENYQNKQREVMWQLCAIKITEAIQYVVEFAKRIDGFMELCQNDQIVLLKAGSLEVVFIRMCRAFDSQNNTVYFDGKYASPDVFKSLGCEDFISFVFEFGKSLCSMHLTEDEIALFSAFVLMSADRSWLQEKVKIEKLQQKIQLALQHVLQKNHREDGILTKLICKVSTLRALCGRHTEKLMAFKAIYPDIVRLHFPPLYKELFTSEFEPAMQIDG

inhibition, active:
CC(C)OCCCNc1ncnc2c1[nH]c1ccc(F)cc12 75.5%, CCOc1cc(C(=O)N2CCc3cc(OC)c(OC)cc3C2)ccc1OC(F)F 57.3%

inhibition, inactive:
N#CC(=C1SC=CS1)c1nc(-c2ccccc2)cs1 -59.7%, CCS(=O)(=O)N1CCCC(C(=O)NCc2ccc(C)cc2)C1 (stereo not drawn) 5.2%, CC1CN(C(=O)CN2C(=O)NC(C)(c3ccccc3)C2=O)CC(C)O1 (stereo not drawn) 11.6%, CCCN(CCC)CCNC(=O)c1cc2c(C)nc3ccccc3c2o1 -1.5%, Cc1ccc(Cn2ccc(NC(=O)C3C4CCC(C4)C3C(=O)O)n2)cc1 (stereo not drawn) -14.2%, O=C1c2ccccc2C(=O)N1c1ccccc1S(=O)C(F)(F)F (stereo not drawn) -6.1%, CSc1cccc(NC(=O)C2CCCN2S(=O)(=O)c2ccc3c(c2)CCC(=O)N3)c1 (stereo not drawn) -14%, Clc1ccc(C2CC(c3cccs3)n3ncnc3N2)cc1Cl (stereo not drawn) -4.7%, COc1ccc(-n2c(SC)nc(O)cc2=O)cc1 8.5%, O=C(CN1C(=O)c2ccccc2S1(=O)=O)N1CCc2ccccc21 37.4%, CCOC(=O)/C=c1\s/c(=C\c2ccccc2OC)c(=O)n1CC(=O)N1CCOCC1 3.7%, COc1ccc(C)c2sc(=NC(=O)c3ccc(C#N)cc3)n(C)c12 -84.6%, CC(=O)Nc1ccc(-c2nn3c(C)nnc3s2)cc1C 10.7%, O=c1c2ccccc2oc2nc(C3CCCCC3)n(Cc3ccco3)c(=O)c12 2.7%, COc1ccc(NC(=O)c2cccc(NC(=O)c3ccco3)c2)c(OC)c1 -19%, O=C(NCCN1CCOCC1)c1ccc2c(c1)ncn2C1CCCC1 -3.7%, CN(c1ccc(C(=O)NCCC2=CCCCC2)cc1)S(C)(=O)=O -63%, CC(=O)c1ccc(NC(=O)N[C@@H](Cc2ccccc2)C(=O)O)cc1 16.7%, Cc1cc(C)nc(N2CCN(c3ncnc4c3oc3ccccc34)CC2)n1 7.6%, COc1ccc(-n2ncc3c(N4CCc5ccccc54)ncnc32)cc1 -50.3%, CC(C)C[C@H](NC(=O)Nc1cccc(C(F)(F)F)c1)C(=O)O 11.1%, Cc1ccc(NC(=O)c2nc[nH]c2C(=O)N2CCCCC2)c(C(=O)c2ccccc2)c1 24.7%, c1ccc(Nc2nc(-c3ccncc3)cs2)nc1 -50.9%, Cc1ccc(CCNC(=O)C2CCN(S(=O)(=O)N3CCCC3)CC2)cc1 2.2%, Cn1c(=O)c2c(nc(N3CCCCCC3)n2CC(O)COc2ccc(Cl)cc2)n(C)c1=O (stereo not drawn) -1%, COc1cc(OC)c(C(=O)Nc2ccc(N(C)C)cc2)cc1OC -58.1%
